In ChEMBL document CHEMBL3351291, “Lajollamycins, nitro group-bearing spiro-β-lactone-γ-lactams obtained from a marine-derived Streptomyces sp” (J Nat Prod, 2014):
Active and inactive are the calls of the source. The rule behind the calls is not given here.

Experiments:
Staphylococcus aureus = experiment: Antibacterial activity against Staphylococcus aureus ATCC 6538p; assay type: functional
Bacillus subtilis = experiment: Antibacterial activity against Bacillus subtilis ATCC 6633; assay type: functional
Kocuria rhizophila = experiment: Antibacterial activity against Kocuria rhizophila NBRC 12708; assay type: functional
Salmonella enterica = experiment: Antibacterial activity against Salmonella enterica ATCC 14028; assay type: functional
Proteus hauseri = experiment: Antibacterial activity against Proteus hauseri NBRC 3851; assay type: functional
Escherichia coli = experiment: Antibacterial activity against Escherichia coli ATCC 35270; assay type: functional
A549 = experiment: Cytotoxicity against human A549 cells; assay type: functional, cell-based
[1] = Cytotoxicity against human HCT116 cells; assay type: functional, cell-based; conditions: HCT-116
[2] = Cytotoxicity against human SNU638 cells; assay type: functional, cell-based; conditions: SNU-638
K562 = experiment: Cytotoxicity against human K562 cells; assay type: functional, cell-based
[3] = Cytotoxicity against human SKHEP1 cells; assay type: functional, cell-based; conditions: SK-HEP1
MDA-MB-231 = experiment: Cytotoxicity against human MDA-MB-231 cells; assay type: functional, cell-based
Candida albicans = experiment: Antifungal activity against Candida albicans; assay type: functional, organism-based
Aspergillus fumigatus = experiment: Antifungal activity against Aspergillus fumigatus; assay type: functional, organism-based
[4] = Inhibition of Candida albicans isocitrate lyase using isocitrate substrate
Procedure, shortened: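 Recombinant ICL at 2.5 μg/mL in 20 mM sodium phosphate buffer, pH 7.0, with 1.27 mM threo-DL(+)-isocitrate, 3.75 mM MgCl2 and 4.1 mM phenylhydrazine. Reaction started on substrate addition, with or without inhibitor in DMSO (0.5% final). After 30 min at 37 °C, glyoxylate phenylhydrazone was read at 324 nm. Percent inhibition was taken against an inhibitor-free control, with 3-nitropropionic acid as positive control.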

| SMILES | MIC (Staphylococcus aureus) [µg/mL] | MIC (Bacillus subtilis) [µg/mL] | MIC (Kocuria rhizophila) [µg/mL] | MIC (Salmonella enterica) [µg/mL] | MIC (Proteus hauseri) [µg/mL] | MIC (Escherichia coli) [µg/mL] | IC50 (A549) [µM] | IC50 [1] [µM] | IC50 [2] [µM] | IC50 (K562) [µM] | IC50 [3] [µM] | IC50 (MDA-MB-231) [µM] | Activity (Candida albicans) | Activity (Aspergillus fumigatus) | IC50 ([4]; read-out: IC50) [µM] | IC50 [4] [µg/mL] |
| --- | --- | --- | --- | --- | --- | --- | --- | --- | --- | --- | --- | --- | --- | --- | --- | --- |
| CO[C@@H](C[C@@H](C)[C@@H](O)/C=C/C=C/CNC(=O)C(C)(C)[C@H](O)/C(C)=C/C=C/C=C/C(C)=C(\C)[N+](=O)[O-])[C@]1(O)[C@@H](C)C(=O)N(C)[C@@]12COC2=O | > 128 | > 128 | > 128 | > 128 | > 128 | > 128 | > 100 | > 100 | > 100 | > 100 | > 100 | > 100 | inactive | inactive | 40 | – |
| CO[C@@H](C[C@@H](C)[C@@H](O)/C=C/C=C/CNC(=O)C(C)(C)[C@H](O)\C(C)=C/C=C/C=C/C(C)=C(\C)[N+](=O)[O-])[C@]1(O)[C@@H](C)C(=O)N(C)[C@]12C(=O)O[C@@H]2C | > 128 | > 128 | > 128 | > 128 | > 128 | > 128 | > 100 | > 100 | > 100 | > 100 | > 100 | > 100 | inactive | inactive | 120 | – |
| O=C(O)CC[N+](=O)[O-] | – | – | – | – | – | – | – | – | – | – | – | – | – | – | – | 4.2 |
| COC(CC(C)C(O)/C=C/C=C/CNC(=O)C(C)(C)C(O)\C(C)=C/C=C\C=C\C(C)=C(/C)[N+](=O)[O-])C1(O)C(C)C(=O)N(C)C12C(=O)OC2C (stereo unspecified) [LAJOLLAMYCIN] | > 128 | > 128 | > 128 | > 128 | > 128 | > 128 | > 100 | > 100 | > 100 | > 100 | > 100 | > 100 | inactive | inactive | 42 | – |
| CO[C@@H](C[C@@H](C)[C@@H](O)/C=C/C=C/CNC(=O)C(C)(C)[C@H](O)/C(C)=C/C=C/C=C/C(C)=C(\C)[N+](=O)[O-])[C@]1(O)[C@@H](C)C(=O)N(C)[C@]12C(=O)O[C@@H]2C | > 128 | > 128 | > 128 | > 128 | > 128 | > 128 | > 100 | > 100 | > 100 | > 100 | > 100 | > 100 | inactive | inactive | 50 | – |
